Source: ChEMBL document CHEMBL1147926, “Synthetic chalcones, flavanones, and flavones as antitumoral agents: biological evaluation and structure-activity relationships” (Bioorg Med Chem, 2007)

Key:
[1] = test system: TK-10; assay: Cytotoxicity against human TK10 cells in aerobic condition assessed as survival at 100 uM by sulforhodamine assay; format: functional; conditions: read-out: Activity
How it was run: (§1)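 Cells kept in RPMI with L-glutamine, penicillin/streptomycin, non-essential amino acids (1% each) and 10% FBS, 37 °C, 5% CO2, 48 h; compound added from 1 mM stock in 10% DMSO to final 100 µM, 24 h exposure. TCA fixation 1 h at 4 °C, sulforhodamine B staining, Tris pH 10.0, A540. Survival = (T/C)×100 versus solvent control; duplicates, two repetitions averaged.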

[2] = test system: MCF7; assay: Cytotoxicity against human MCF7 cells […] in aerobic condition assessed as survival at 100 uM by sulforhodamine assay; format: functional; conditions: read-out: Activity; how it was run: as §1
[3] = test system: HT-29; assay: Cytotoxicity against human HT29 cells ATCC HTB38 in aerobic condition assessed as survival at 100 uM by sulforhodamine assay; format: functional; conditions: read-out: Activity; how it was run: as §1
[4] = test system: HT-29; assay: Growth inhibition of HT29 cells by sulforhodamine assay; format: functional, cell-based; conditions: Homo sapiens
How it was run: (§2)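 Cells grown in supplemented RPMI with 10% FBS at 37 °C, 5% CO2, 48 h, then exposed to increasing compound concentrations (1 mM stocks in 10% DMSO) for 24 h. Sulforhodamine B read-out after TCA fixation at A540. IC50 is the concentration halving absorbance relative to solvent control. Duplicates, at least two repetitions, means reported.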

[5] = Growth inhibition of HK2 cells by sulforhodamine assay; format: cell-based; conditions: Homo sapiens, HK-2
[6] = test system: TK-10; assay: Growth inhibition of TK10 cells by sulforhodamine assay; format: functional, cell-based; conditions: Homo sapiens; how it was run: as §2
[7] = test system: MCF7; assay: Growth inhibition of MCF7 cells by sulforhodamine assay; format: functional, cell-based; conditions: Homo sapiens; how it was run: as §2

IC50 [4] [µM]	IC50 [7] [µM]	Structure (SMILES)	viability at 100 µM [1] [%]	viability at 100 µM [2] [%]	viability at 100 µM [3] [%]	IC50 [5] [µM]	IC50 [6] [µM]
–	–	O=C(/C=C/c1ccc(O)cc1)c1ccccc1O	5	3	9	–	–
–	–	O=c1cc(-c2ccc(Cl)cc2)oc2ccccc12	74	100	100	–	–
–	–	CC(=O)Nc1ccc(/C=C/C(=O)c2ccccc2)cc1	5	24	3	–	–
45	–	O=C(/C=C/c1ccc(Cl)cc1)c1ccccc1O	3	41	25	–	–
–	–	COc1ccc(/C=C/C(=O)c2ccccc2O)cc1	4	10	97	23.7	67
–	–	CCCCCCOc1ccc(/C=C/C(=O)c2ccccc2O)cc1	62	76	97	–	–
–	–	COc1ccc(C2CC(=O)c3ccccc3O2)cc1 (stereo not given)	36	2	100	–	–
–	–	O=c1cc(-c2ccccc2Br)oc2ccccc12	69	36	61	–	–
–	–	O=C(/C=C/c1ccc(OCc2ccccc2)cc1)c1ccccc1O	64	56	59	–	–
–	–	O=C1CC(c2ccc(OCc3ccccc3)cc2)Oc2ccccc21 (stereo not given)	78	76	69	–	–
–	–	COc1ccc(C2CC(=O)c3ccccc3O2)cc1OC (stereo not given)	69	81	68	–	–
–	–	CSc1ccc(/C=C/C(=O)c2ccccc2O)cc1	91	75	76	–	–
–	–	CSc1ccc(C(O)CC(=O)c2ccccc2O)cc1 (stereo not given)	100	90	100	–	–
–	–	CN(C)c1ccc(/C=C/C(=O)c2ccccc2O)cc1	76	87	65	–	–
–	–	CC(=O)Nc1ccc(/C=C/C(=O)c2ccccc2O)cc1	89	79	87	–	–
–	–	O=C(/C=C/c1ccc(Br)cc1)c1ccccc1	90	44	28	–	–
–	–	O=C(/C=C/c1ccccc1Br)c1ccccc1	2	32	26	–	–
–	–	CSc1ccc(/C=C/C(=O)c2ccccc2)cc1	0	47	46	–	–
–	–	Nc1ccc(/C=C/C(=O)c2ccccc2O)cc1	91	43	98	–	–
–	–	COc1ccc(OC)c(/C=C/C(=O)c2ccccc2O)c1	56	45	92	–	–
–	–	O=C(CCc1ccc(OCc2ccccc2)cc1)c1ccccc1O	95	89	100	–	–
–	–	COc1cc(O)c(C(=O)/C=C/c2ccc(OC)c(OC)c2)c(OC)c1	100	89	–	–	–
–	–	O=C(/C=C/c1ccccc1)c1ccc(OCc2ccccc2)cc1O	72	74	99	–	–
–	–	O=C(/C=C/c1ccc(OCc2ccccc2)cc1)c1ccc(OCc2ccccc2)cc1O	92	100	100	–	–
–	–	CCCCOc1ccc(/C=C/C(=O)c2ccc(OCCCC)cc2O)cc1	79	81	99	–	–
–	–	COc1cc(/C=C/C(=O)c2ccccc2O)ccc1OCc1ccccc1	90	97	100	–	–
–	–	O=C(/C=C/c1ccc2c(c1)OCO2)c1ccccc1O	50	79	69	11.6	–

IC50 [4] [µM]	IC50 [7] [µM]	Structure (SMILES)	viability at 100 µM [1] [%]	viability at 100 µM [2] [%]	viability at 100 µM [3] [%]	IC50 [5] [µM]	IC50 [6] [µM]
–	–	COc1ccc(/C=C/C(=O)c2ccccc2O)cc1I	41	96	92	–	–
–	–	O=C(/C=C/c1ccc(OCc2ccccc2)c(I)c1)c1ccccc1O	78	81	100	–	–
–	–	O=C(/C=C/C=C/c1ccccc1)c1ccccc1O	100	84	–	–	–
–	–	O=c1cc(-c2ccc(Br)cc2)oc2ccccc12	94	73	100	48	–
–	–	O=C(/C=C/c1ccc([N+](=O)[O-])cc1)c1ccccc1O	34	43	94	–	–
–	95	COc1ccc(/C=C/C(=O)c2ccccc2O)cc1OC	2	1	70	–	90
–	–	O=C1CC(c2ccc3c(c2)OCO3)Oc2ccccc21 (stereo not given)	100	100	100	–	–
–	–	O=C(/C=C/c1ccccc1Br)c1ccc(OCc2ccccc2)cc1O	65	74	80	–	–
–	–	O=C1CC(c2ccc(Br)cc2)Oc2ccccc21 (stereo not given)	16	26	61	–	–
–	–	O=C(/C=C/c1ccccc1[N+](=O)[O-])c1ccccc1O	100	100	100	–	–
–	–	CCCCCCCCCOc1ccc(/C=C/C(=O)c2ccccc2O)cc1	77	86	98	–	–
13.8	6.7	O=C(/C=C/c1ccccn1)c1ccccc1O	1	4	15	7.9	12.2
–	–	COc1cc(O)c(C(=O)/C=C/c2ccccc2Br)c(OC)c1	53	82	87	–	–
–	–	O=C(/C=C/c1ccccc1Br)c1ccccc1O	3	100	0	–	–
–	–	COc1ccc(/C=C/C(=O)c2ccccc2O)cc1OCc1ccccc1	100	100	100	–	–
–	–	O=C(/C=C/c1ccco1)c1ccccc1O	48	60	40	–	–
–	–	O=C1CC(c2ccccc2Br)Oc2ccccc21 (stereo not given)	54	12	44	–	–
–	–	O=C(/C=C/c1ccc(Br)cc1)c1ccccc1O	60	43	71	33.8	–
85	78	O=C(/C=C/c1ccccc1)c1ccccc1O [2'-HYDROXYCHALCONE]	0	3	14	24.4	79
–	–	COc1ccc(-c2cc(=O)c3ccccc3o2)cc1 [4'-METHOXYFLAVONE]	82	100	100	–	–
–	–	O=C(/C=C/c1ccc(Cl)cc1)c1ccccc1 [4-CHLORO CHALCONE]	2	56	9	–	–
54	90	COc1ccc(/C=C/C(=O)c2ccccc2)cc1 [4-METHOXY CHALCONE]	2	30	2	23.2	53
70	63	O=C(/C=C/c1ccccc1)c1ccccc1 [CHALCONE]	2	19	5	30.5	42
–	–	O=C1CC(c2ccccc2)Oc2ccccc21 (stereo not given) [FLAVANONE]	79	54	69	–	–
–	–	COc1ccc(/C=C/C(=O)c2c(O)cc(OC)cc2OC)cc1 [FLAVOKAWAIN A]	71	60	–	–	–
–	–	O=c1cc(-c2ccccc2)oc2ccccc12 [FLAVONE]	87	57	90	–	–
